Results from ChEMBL document CHEMBL3585334, “α- and β-Santalols Directly Interact with Tubulin and Cause Mitotic Arrest and Cytotoxicity in Oral Cancer Cells” (2015).
Activity calls are given as the source filed them. No cut-off for these calls is given here.

Key:
SCC-4 [1] = assay: Induction of cell cycle arrest in human SCC4 cells assessed as cells accumulation at G2/M phase at 4 times of LC50 concentration after 18 hrs by propidium iodide-staining based flow cytometry; type: functional
Summary of the method: (§1)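 SCC-4 cells treated for 18 h with DMSO vehicle, 15 nM paclitaxel, or 1×, 2×, 3× or 4× LC50. Cells were stained with propidium iodide and cell-cycle distribution was read by flow cytometry. Three independent experiments.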

HN5 = assay: Growth inhibition of human HN5 cells after 48 hrs by sulforhodamine B assay; type: functional; settings: HN5, 48 h
Summary of the method: (§2)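 Cells grown in DMEM with 10% FBS and 50 μg/mL gentamicin. They were exposed for 48 h to at least six concentrations, and the SRB assay was the read-out. GI50 was taken from log concentration–response curves of 3–9 independent experiments, each run in triplicate. Values are ± SEM.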

[2] = Growth inhibition of human HSC3 cells after 48 hrs by sulforhodamine B assay; type: functional; settings: HSC-3, 48 h; for CC50: read-out: LC50 (the source's name); summary of the method: as §2
SCC-4 [3] = assay: Induction of mitotic arrest in human SCC4 cells assessed as increase number of cells with a rounded morphology at 55.6 uM after 18 hrs by immunofluorescence microscopy; type: functional, cell-based
Tubulin (Sus scrofa) [4] = molecular target: T1, Tubulin (Sus scrofa) (UniProt P02554+P02550); assay: Inhibition of porcine brain tubulin polymerization at 50 uM
T1 sequence (P02550 whole entry, looked up): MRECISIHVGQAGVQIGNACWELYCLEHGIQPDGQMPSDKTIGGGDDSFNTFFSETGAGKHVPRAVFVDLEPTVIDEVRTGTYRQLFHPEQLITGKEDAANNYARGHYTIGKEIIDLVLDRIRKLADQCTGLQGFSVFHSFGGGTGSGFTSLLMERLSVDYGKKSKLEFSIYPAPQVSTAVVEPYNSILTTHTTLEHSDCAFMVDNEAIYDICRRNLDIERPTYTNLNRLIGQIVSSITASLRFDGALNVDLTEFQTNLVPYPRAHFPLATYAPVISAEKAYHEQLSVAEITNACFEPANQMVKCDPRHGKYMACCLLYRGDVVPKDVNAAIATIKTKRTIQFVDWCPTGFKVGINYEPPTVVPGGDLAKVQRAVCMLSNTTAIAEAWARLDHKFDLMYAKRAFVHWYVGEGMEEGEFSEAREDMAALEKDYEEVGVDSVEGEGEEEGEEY
T1 sequence (P02554 whole entry, looked up): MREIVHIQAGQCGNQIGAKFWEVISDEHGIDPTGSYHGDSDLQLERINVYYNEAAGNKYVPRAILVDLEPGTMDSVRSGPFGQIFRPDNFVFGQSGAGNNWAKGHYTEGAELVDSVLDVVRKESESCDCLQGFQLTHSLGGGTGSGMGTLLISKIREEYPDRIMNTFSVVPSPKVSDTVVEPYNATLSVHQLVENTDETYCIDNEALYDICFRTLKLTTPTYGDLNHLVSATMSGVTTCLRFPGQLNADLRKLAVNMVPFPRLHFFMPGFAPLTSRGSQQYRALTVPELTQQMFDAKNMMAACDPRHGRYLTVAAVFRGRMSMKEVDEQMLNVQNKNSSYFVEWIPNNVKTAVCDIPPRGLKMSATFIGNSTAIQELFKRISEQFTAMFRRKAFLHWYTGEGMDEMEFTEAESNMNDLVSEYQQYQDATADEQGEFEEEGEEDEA

[5] = Growth inhibition of human SCC9 cells after 48 hrs by sulforhodamine B assay; type: functional; settings: SCC-9, 48 h; for CC50: read-out: LC50 (the source's name); summary of the method: as §2
Tubulin (Sus scrofa) [6] = molecular target: T1, Tubulin (Sus scrofa); assay: Binding affinity to porcine brain tubulin relative to colchicine
Summary of the method: (§3)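 Displacement of colchicine or vinblastine from purified tubulin, with the santalol at up to 7000-fold excess over the reference drug.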

[7] = Growth inhibition of human CAL27 cells after 48 hrs by sulforhodamine B assay; type: functional; settings: CAL-27, 48 h; summary of the method: as §2
[8] = Growth inhibition of human SCC25 cells after 48 hrs by sulforhodamine B assay; type: functional; settings: SCC-25, 48 h; for CC50: read-out: LC50 (the source's name); summary of the method: as §2
Tubulin (Sus scrofa) [9] = molecular target: T1, Tubulin (Sus scrofa); assay: Inhibition of porcine brain tubulin polymerization
[10] = Growth inhibition of human SCC4 cells after 48 hrs by sulforhodamine B assay; type: functional; settings: SCC-4, 48 h; for CC50: read-out: LC50 (the source's name); summary of the method: as §2
SCC-4 [11] = assay: Induction of cell cycle arrest in human SCC4 cells assessed as cells accumulation at G2/M phase after 18 hrs by propidium iodide-staining based flow cytometry; type: functional; summary of the method: as §1
SCC-4 [12] = assay: Induction of mitotic arrest in human SCC4 cells assessed as punctuate and numerous spindles at 55.6 uM after 18 hrs by immunofluorescence microscopy; type: functional, cell-based
[13] = Growth inhibition of human HSC2 cells after 48 hrs by sulforhodamine B assay; type: functional; settings: HSC-2, 48 h; for CC50: read-out: LC50 (the source's name); summary of the method: as §2
Tubulin (Sus scrofa) [14] = molecular target: T1, Tubulin (Sus scrofa); assay: Binding affinity to porcine brain tubulin relative to vinblastine; summary of the method: as §3
SCC-4 [15] = assay: Induction of mitotic arrest in human SCC4 cells assessed as large multipolar spindles at 61.2 uM after 18 hrs by immunofluorescence microscopy; type: functional, cell-based
SCC-4 [16] = assay: Induction of mitotic arrest in human SCC4 cells assessed as increase number of cells with a rounded morphology at 61.2 uM after 18 hrs by immunofluorescence microscopy; type: functional, cell-based
SCC-4 [17] = assay: Induction of cell cycle arrest in human SCC4 cells assessed as cells accumulation at G2/M phase at 3 times of LC50 concentration after 18 hrs by propidium iodide-staining based flow cytometry; type: functional; summary of the method: as §1

Row | Compound | Activity (SCC-4 [1]) | GI50 (HN5) [µM] | TGI (HN5) [µM] | GI50 [2] [µM] | TGI [2] [µM] | CC50 [2] [µM] | inhibition (Tubulin (Sus scrofa) [4]) | GI50 [5] [µM] | TGI [5] [µM] | CC50 [5] [µM] | fold change (FC) (Tubulin (Sus scrofa) [6]) | GI50 [7] [µM] | TGI [7] [µM] | GI50 [8] [µM] | TGI [8] [µM] | CC50 [8] [µM] | GI50 [10] [µM] | TGI [10] [µM] | CC50 [10] [µM] | Activity (SCC-4 [11]) | further results
1 | C/C(=C/CC[C@]1(C)C2C[C@@H]3[C@H](C2)C31C)CO | Active | 5.3 | 8.2 | 3.9 | 5.4 | 7.7 | Active | 3.4 | 5.3 | 9 | > 7000 | 5.5 | 7.6 | 3.5 | 6 | 11.6 | 4.5 | 7.7 | 14 | Dose-dependent effect | LC50 (HN5): 12.2 µM; Activity (SCC-4 [3]): Active; LC50 [7]: 11 µM; inhibition (Tubulin (Sus scrofa) [9]): Dose-dependent effect; Activity (SCC-4 [12]): Active; GI50 [13]: 4.6 µM; TGI [13]: 9.2 µM; CC50 [13]: 10.8 µM; fold change (FC) (Tubulin (Sus scrofa) [14]): > 7000
2 | C=C1[C@@H]2CC[C@@H](C2)[C@@]1(C)CC/C=C(/C)CO | Active | 6.3 | 9.6 | 4.4 | 6.1 | 9.1 | Active | 4.2 | 6.8 | 14.5 | > 7000 | 5.7 | 8.4 | 4.2 | 6.3 | 11.1 | 5.8 | 10 | 14.3 | Dose-dependent effect | Activity (SCC-4 [15]): Active; Activity (SCC-4 [16]): Active; Activity (SCC-4 [17]): Active; GI50 [13]: 7.3 µM; TGI [13]: 9.4 µM; CC50 [13]: 11.9 µM; fold change (FC) (Tubulin (Sus scrofa) [14]): > 7000
